Values joined by “and” are separate entries in the source; they are usually repeats but may differ in a detail not shown here. Equal entries are not always repeated.
Legend:
L1210 [1] = test: Compound was evaluated in vivo for antitumor activity after intraperitoneal administration against L1210(935) for mortality range at an optimal dose of 0.4 mg/kg/injection at 1-4 day schedule.; format: functional, Mus musculus
In short: (§1)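 L1210 leukemia, maintained in DBA/2 mice, was given ip as 10⁵ cells on day 0 to F1 hybrid or strain-of-origin mice over 18 g, in groups of 8. Dosing was ip from day 1, and mortality was checked daily. Median day of death counts dying mice only. %ILS = 100×(treated − control median day of death)/control median. Tumor-free survivors were counted on day 60. Weight change is g/mouse at nadir.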

[2] = Compound was evaluated in vivo for antitumor activity against mammary adenocarcinoma 16/C after injecting the compound intravenously for percent T/C; format: functional, Mus musculus
In short: (§2)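 30-60 mg tumor fragments implanted sc by trocar on day 0 into C57Bl/6-derived hosts (B16) or C3H/He-derived hosts (16/C). Drug given iv on days 6, 9 and 13 (B16) or 6, 9 and 12 (16/C), 10 mice per group. Tumors measured by caliper. T/C % taken from median tumor burden of treated vs control groups on day 15 (B16) or day 14 (16/C). Body weight change per mouse recorded at nadir.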

L1210 [3] = test: Compound was evaluated in vivo for antitumor activity after intraperitoneal administration against L1210(935) for total dose at an optimal dose of 0.4 mg/kg/injection at 1-4 day schedule.; format: functional, Mus musculus; in short: as §1
P388 [4] = test: Compound was evaluated in vivo for antitumor activity after intraperitoneal administration against P388/L-PAM(14) for median day of death at an optimal dose of 0.5 mg/kg/injection at 1,4,7,11 day schedule.; format: functional, Mus musculus
[5] = Compound was evaluated in vivo for antitumor activity against colon adenocarcinoma 38 after injecting the compound intravenously for toxicity related death.; format: functional, Mus musculus
L1210 [6] = test: Compound was evaluated in vivo for antitumor activity after intraperitoneal administration against L1210(935)for change in body weight at an optimal dose of 0.5 mg/kg/injection at 1,4,7,11day schedule.; format: functional, Mus musculus; in short: as §1
B16 [7] = test: Compound was evaluated in vivo for antitumor activity against B16 melanoma 1 after injecting the compound intravenously for total dose.; format: functional, Mus musculus
L1210 [8] = test: Compound was evaluated in vivo for antitumor activity after intraperitoneal administration against L1210(935)for % increase in life span at an optimal dose of 0.5 mg/kg/injection at 1,4,7,11day schedule.; format: functional; settings: Mus musculus, L1210, ip; in short: as §1
[9] = Compound was evaluated in vivo for antitumor activity against mammary adenocarcinoma 16/C after injecting the compound intravenously for change in body weight.; format: functional, Mus musculus; in short: as §2
P388 [10] = test: Compound was evaluated in vivo for antitumor activity after intraperitoneal administration against P388 (1313) for % increase in life span at an optimal dose of 0.2 mg/kg/injection; format: functional; settings: Mus musculus, P388, ip
P388 [11] = test: Compound was evaluated in vivo for antitumor activity after intraperitoneal administration against P388/L-PAM(14) for median day of death at an optimal dose of 0.4 mg/kg/injection at 1,2,3,4 day schedule.; format: functional, Mus musculus
P388 [12] = test: Compound was evaluated in vivo for antitumor activity after intraperitoneal administration against P388 (1313) for tumor free survivors at an optimal dose of 0.2 mg/kg/injection; format: functional, Mus musculus
P388 [13] = test: Compound was evaluated in vivo for antitumor activity after intraperitoneal administration against P388 (1303) for total dose at an optimal dose of 0.75 mg/kg/injection; format: functional, Mus musculus
B16 [14] = test: Compound was evaluated in vivo for antitumor activity against B16 melanoma after injecting the compound intravenously for optimal dose; format: functional, Mus musculus; in short: as §2
P388 [15] = test: Compound was evaluated in vivo for antitumor activity after intraperitoneal administration against P388 (1303) for median day of death at an optimal dose of 0.75 mg/kg/injection; format: functional, Mus musculus
[16] = Compound was evaluated in vivo for antitumor activity against Glasgow osteogenic sarcoma after injecting the compound intravenously for total dose.; format: functional, Mus musculus
In short: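 Glasgow osteogenic sarcoma in C57Bl/6-derived hosts: 30-60 mg fragments implanted sc by trocar on day 0. Drug given iv on days 3, 6 and 9, 7 mice per group. Tumors measured by caliper. Median tumor burden recorded on day 10. Body weight change per mouse recorded at nadir. Toxicity-related deaths counted.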

L1210 [17] = test: Compound was evaluated in vivo for antitumor activity after intraperitoneal administration against L1210(935) for total dose at an optimal dose of 0.25 mg/kg/injection at 1,4,7,11day schedule.; format: functional, Mus musculus; in short: as §1
B16 [18] = test: Compound was evaluated in vivo for antitumor activity against […] B16 melanoma 1 after injecting the compound intravenously for optimal dose; format: functional, Mus musculus
P388 [19] = test: Compound was evaluated in vivo for antitumor activity after intraperitoneal administration against P388 (1313) for mortality range at an optimal dose of 0.2 mg/kg/injection; format: functional, Mus musculus
L1210 [20] = test: Compound was evaluated in vivo for antitumor activity after intraperitoneal administration against L1210(935) for mortality range at an optimal dose of 0.5 mg/kg/injection at 1,4,7,11day schedule.; format: functional, Mus musculus; in short: as §1
L1210 [21] = test: Compound was evaluated in vivo for antitumor activity after intraperitoneal administration against L1210(935)for % increase in life span at an optimal dose of 0.2 mg/kg/injection at 1-4 day schedule.; format: functional; settings: Mus musculus, L1210, ip; in short: as §1
P388 [22] = test: Compound was evaluated in vivo for antitumor activity after intraperitoneal administration against P388 (1313) for % increase in life span at an optimal dose of 0.25 mg/kg/injection; format: functional; settings: Mus musculus, P388, ip
P388 [23] = test: Compound was evaluated in vivo for antitumor activity after intraperitoneal administration against P388/L-PAM(14) for tumor free survivors at an optimal dose of 0.5 mg/kg/injection at 1,4,7,11 day schedule on day 60; format: functional, Mus musculus
P388 [24] = test: Compound was evaluated in vivo for antitumor activity after intraperitoneal administration against P388/L-PAM(14) for % increase in life span at an optimal dose of 0.2 mg/kg/injection at 1,2,3,4 day schedule.; format: functional; settings: Mus musculus, P388, ip
L1210 [25] = test: Compound was evaluated in vivo for antitumor activity after intraperitoneal administration against L1210(935) for median day of death at an optimal dose of 0.5 mg/kg/injection at 1,4,7,11day schedule.; format: functional, Mus musculus; in short: as §1
L1210 [26] = test: Compound was evaluated in vivo for antitumor activity after intraperitoneal administration against L1210(935)for change in body weight at an optimal dose of 0.125 mg/kg/injection at 1,4,7,11day schedule.; format: functional, Mus musculus; in short: as §1
B16 [27] = test: Compound was evaluated in vivo for antitumor activity against B16 melanoma after injecting the compound intravenously for toxicity related death.; format: functional, Mus musculus; in short: as §2
P388 [28] = test: Compound was evaluated in vivo for antitumor activity after intraperitoneal administration against P388 (1313) for mortality range at an optimal dose of 1 mg/kg/injection; format: functional, Mus musculus
P388 [29] = test: Compound was evaluated in vivo for antitumor activity after intraperitoneal administration against P388 (1313) for change in body weight at an optimal dose of 1 mg/kg/injection; format: functional, Mus musculus
[30] = Compound was evaluated in vivo for antitumor activity against colon adenocarcinoma 38 after injecting the compound intravenously for total dose.; format: functional, Mus musculus
B16 [31] = test: Compound was evaluated in vivo for antitumor activity against B16 melanoma after injecting the compound intravenously for percent T/C (value in parentheses indicates the day of evaluation); format: functional, Mus musculus; in short: as §2
L1210 [32] = test: Compound was evaluated in vivo for antitumor activity after intraperitoneal administration against L1210(935)for % increase in life span at an optimal dose of 0.1 mg/kg/injection at 1-4 day schedule.; format: functional; settings: Mus musculus, L1210, ip; in short: as §1
B16 [33] = test: Compound was evaluated in vivo for antitumor activity against B16 melanoma after injecting the compound intravenously for total dose.; format: functional, Mus musculus; in short: as §2

CN(C)CCCNc1ncnc2c1C(=O)C(N1CC1)=C(N1CC1)C2=O
Mortality (L1210 [1]): 20 days | T/C [2]: 48% and 68% | Total dose (L1210 [3]): 1.6 mg/kg | Median day of death (P388 [4]): 22.5 | Toxicity [5]: 0 | Change in body weight (L1210 [6]): 1.1 g mouse-1 | Total dose (B16 [7]): 1.8 mg/kg | ILS at 0.5 mg/kg (L1210 [8]): 27% | Change in body weight [9]: 0.5 g mouse-1 and 1 g mouse-1 | ILS at 0.2 mg/kg (P388 [10]): 62% | Median day of death (P388 [11]): 20 | Survivors (P388 [12]): 0 | Optimal dose (P388 [13]): 0.75 mg/kg | Optimal dose (B16 [14]): 0.4 mg/kg and 0.2 mg/kg | Median day of death (P388 [15]): 18.5 | Total dose [16]: 1.08 mg/kg | Total dose (L1210 [17]): 1 mg/kg | Optimal dose (B16 [18]): 0.2 mg/kg | Optimal dose (P388 [19]): 28 mg/kg | Mortality (L1210 [20]): 18 days | ILS at 0.2 mg/kg (L1210 [21]): 27% | ILS at 0.25 mg/kg (P388 [22]): 58% | Survivors (P388 [23]): 0 | ILS at 0.2 mg/kg (P388 [24]): 36% | Median day of death (L1210 [25]): 14 | Change in body weight (L1210 [26]): 2.7 g mouse-1 | Toxicity (B16 [27]): 0 | Mortality (P388 [28]): 24 days | Change in body weight (P388 [29]): -0.5 | Total dose [30]: 0.5 mg/kg | T/C (B16 [31]): 41% and 78% | ILS at 0.1 mg/kg (L1210 [32]): 27% | Total dose (B16 [33]): 0.6 mg/kg

From ChEMBL document CHEMBL1125740, “Heterocyclic quinones. 17. A new in vivo active antineoplastic drug: 6,7-bis(1-aziridinyl)-4-[[3-(N,N-dimethylamino)propyl]amino]-5,8- quinazolinedione” (J Med Chem, 1991)
